Many of the other results were omitted from the sample, so hits are more common in it than they were.
HUVEC inhibit – inhibitors of HUVEC proliferation, primary screen, cell-based, 384-well. CellTiter-Glo luminescence, 72 h; hits give low values. viability, % at 10 µM (by protocol). hit rate 1.1% among 86,000. AID 648, 2007;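 active = viability at or below 30%; inactive = viability above 30%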;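 note: 100% = median luminescence of DMSO-only cell control wells on each plate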
HCT116 PTEN-null – growth suppression of PTEN-null HCT116, primary screen, cell-based, CellTiter-Glo; viability, % at 10 µM; AID 827, 2007; HCT116 PTEN-null viability, 60 h; hits give low values; hit rate 1.2% among 140,000;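 active = viability at or below a set limit, 4 SD under the median of all tested compounds, cut at about 3.7% in these data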;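 note: PTEN knockout HCT116 line with beta catenin targeted HCT116 as companion control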
bCat KO growth – primary screen for growth suppressors in beta-catenin knockout HCT116 cells (colon tumor, human); viability, % at 10 µM; AID 818, 2007; HCT116 beta-catenin knockout viability, CellTiter-Glo, 60 h; hits give low values; hit rate 1.5% among 140,000;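 active = viability at or under a set limit, the compound median less 4 SD, cut at about 6% in these data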;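 note: 0% = Hyamine 1622 control at 20 µM and 100% = untreated cell control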
Lung fibro prol – antiproliferative effect on LL 47 fibroblasts – human, LL 47 cells, CellTiter-Glo luminescence, primary screen; LL 47 human lung fibroblast viability, ATP luminescence; hits give low values; hit rate 1.1% among 85,000; AID 719, 2007; viability, % at 10 µM;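 active = viability at or below 50% in the single dose screen; inactive = viability above 50%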;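 note: compound exposure lasted 72 h before the ATP readout; 100% = median luminescence of untreated cell-only wells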
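material = human LL 47 lung fibroblast cells | dosing = compounds added from tenfold dosing solution, 0.1% DMSO final | timing = overnight cell rest, 72 h compound treatment at 37 °C | measured by = CellTiter-Glo luminescence measuring cellular ATP | evaluation = % viability versus median cells-only luminescence | control set = cell-only wells, no compound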
H69AR growth 86K – proliferation blockers of H69AR lung cancer cells, primary screen, cell-based, human, 86K library; H69AR lung tumor viability, ATP luminescence, 72 h; hits give low values; viability, % at 10 µM; hit rate 6% among 85,000; AID 598, 2007;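 active = viability at or below 40%; inactive = viability above 40%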;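 note: multidrug resistant small cell line overexpressing MRP-1 efflux transporter; 100% = mean luminescence of untreated control wells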
The depositor's hits bear a star; · = no result shown.

SMILES	HUVEC inhibit	HCT116 PTEN-null	bCat KO growth	Lung fibro prol	H69AR growth 86K
c1ccc(-c2nc(NCc3cccnc3)c3oc4ccccc4c3n2)cc1	67	52	58	87	38*
CCCCCCc1nc2ccccc2c(=O)n1NC(=O)c1c(O)c2cccc3c2n(c1=O)CCC3	102	57	55	90	25*
CCCCS(=O)(=O)/C=C\C1C2C=CC(C2)C1S(=O)(=O)CCCC (configuration not stated)	102	97	91	94	83
CC(=O)Oc1ccc2c(C)cc(=O)[nH]c2c1	73	87	82	88	101
COc1ccc2c(c1)CCc1c(C(=O)Nc3ccn(Cc4ccc(C)cc4)n3)noc1-2	38	47	30	93	10*
O=C(c1ccco1)n1nc(-c2ccc(Cl)cc2)nc1NCc1ccco1	41	79	67	82	36*
Cc1c(C(=O)Nc2nccs2)sc2nc(-c3cccs3)cc(C(F)(F)F)c12	45	2.2*	1.8*	68	36*
Cc1ccc(C(C)C)cc1OCCCCN1CCCC1	·	84	85	·	·
O=C1c2ccccc2C(=O)c2c1oc(C(F)(F)F)c2C(=O)c1ccccc1	3.5*	1.8*	2.0*	3.1*	0.7*
COc1ccccc1-c1nnc2n1N=C(C(C)(C)C)CS2	103	110	102	109	79
COc1ccccc1CNC(=O)c1nn(-c2ccc(C)cc2)c(=O)c2c1c1ccccc1n2C	71	64	67	62	5.2*
FC(F)(F)c1ccc(Cl)c(NC(=S)NC2CC2)c1	·	97	92	·	·
COC(=O)COc1ccc(S(=O)(=O)Nc2ccc3c(c2)OCO3)cc1	65	99	93	76	85
Cc1noc(/C=C/c2ccco2)c1S(=O)(=O)N1CCC(C(=O)NC(C)c2ccccc2)CC1 (configuration not stated)	86	77	76	95	13*
Cc1cccc(OCCCN2CCCCCC2)c1	106	90	97	105	83
O=C(CN1CCCC1)Nc1ccc(-c2nc3cc(NC(=O)CN4CCCC4)ccc3o2)cc1	65	3.7*	2.4*	23*	47
O=C(CCC1N=C2c3ccccc3N=C(SCc3ccc(Cl)cc3)N2C1=O)NCc1ccco1 (configuration not stated)	76	69	75	102	74
CC(=O)Nc1ccc(S(=O)(=O)n2cnc3ccccc32)cc1	102	102	104	97	100
O=C(Nc1cccc(-c2nc3ncccc3o2)c1)c1cc2ccccc2o1	49	77	94	108	16*
Cc1nnc(SCC(=O)NCc2cccs2)n1-c1ccccc1	110	98	96	128	107
N#CCSc1nc2ccccc2c(=O)n1CCC(=O)NCCc1ccccc1	90	103	95	100	96
CCN(CC)S(=O)(=O)c1cc(C(=O)OCC(=O)Nc2cccc(Br)c2)ccc1F	·	101	89	·	·
O=C(CN1C(=O)S/C(=C/c2cc(Br)cs2)C1=O)N1CCOCC1	·	103	95	·	·
CCCNC(=O)NC(C(=O)OC)C12CC3CC(CC(C3)C1)C2 (configuration not stated)	115	98	96	94	92
CCOc1ccccc1N1CCN(c2nc(N)c(C#N)c(CC#N)c2C#N)CC1	87	83	91	95	20*
SMILES	HUVEC inhibit	HCT116 PTEN-null	bCat KO growth	Lung fibro prol	H69AR growth 86K
Cc1onc(-c2ccccc2)c1-c1n[nH]c(=S)n1-c1ccccc1	104	·	·	102	81
COc1ccc(NC(=O)CN2CCN(CC(=O)Nc3ccccc3Cl)CC2)cc1Cl	81	108	98	91	24*
Cc1ccc(-c2cc(-c3ccc(C)o3)nc(N)c2C#N)cc1	80	73	64	96	37*
C=CCOC(=O)C1=C(C)OC(N)=C(C#N)C1c1c(C)nn(-c2ccccc2)c1Cl (configuration not stated)	85	98	113	91	29*
CN(c1cccc(NC(=O)CN(c2cccc(Cl)c2)S(=O)(=O)c2ccc(Cl)cc2)c1)S(C)(=O)=O	·	68	89	·	·
O=[N+]([O-])c1ccccc1S(=O)(=O)n1nnc2ccccc21	·	90	90	·	·
C#CC(=O)N(c1cccc(OC)c1)C(C(=O)NC1CCCC1)c1cccs1 (configuration not stated)	·	1.0*	0.5*	·	·
Cc1cccc(N=Nc2ccc(O)c3ncccc23)c1	·	14	6.0*	·	·
CCCCNC(=O)CSc1nc2ccccc2c(=O)n1CC1COc2ccccc2O1 (configuration not stated)	86	70	67	100	27*
COc1cc([N+](=O)[O-])ccc1N/C=C/C(=O)c1cccs1	29*	73	75	79	42
Cc1[nH]n(-c2ccc([N+](=O)[O-])cc2)c(=O)c1C=NCCN1CCN(C(=O)c2ccccc2)CC1	54	64	63	56	47
O=C(c1cccc(F)c1)N1CCCN(C(=O)c2cccc(F)c2)CC1	·	99	94	·	·
O=C(CNC(=O)c1ccco1)OCc1cccc(Cl)c1	86	102	94	105	92
O=S(=O)(NC1=NCCCCC1)c1ccc2ccccc2c1	·	90	90	·	·
COc1cccc(-n2nnnc2S(C)(=O)=O)c1	45	1.3*	12	47*	1.1*
COc1cccc(CNc2ccc(N3CCC(C)CC3)cc2)c1OC	93	74	59	99	14*
Cc1cc(NC(=O)c2sccc2C)n(-c2cccc(Cl)c2)n1	94	73	76	101	87
Cc1nnc2sc(-c3ccc(NC(=O)c4ccc(-c5ccc(Br)cc5)o4)cc3)nn12	72	·	·	67	21*
O=C(Nc1ccccc1-c1ccccc1NC(=O)c1ccco1)c1ccco1	90	93	97	102	40*
O=C(Nc1nnc(-c2ccc3c(c2)OCCO3)o1)c1ccc(Cc2ccccc2)cc1	9.6*	19	18	89	37*
COc1ccc(-c2cc(C(F)(F)F)c(C#N)c(SCC(=O)Nc3ccccc3C#N)n2)cc1	·	5	3.2*	·	·
COc1cc(NC(=O)Nc2cccc(Cl)c2)c(OC)cc1NC(=O)CN1CCCCC1	12*	26	33	103	7.8*
Cc1cccc(C(C)C)c1NC(=O)c1ccc(CN(c2ccccc2)S(=O)(=O)c2ccccc2)cc1	·	59	65	·	·
Cc1ccc(-c2nnn(CC(=O)N(CC(=O)NCC3CCCO3)c3ccc(F)c(Cl)c3)n2)o1 (configuration not stated)	90	96	102	98	86
O=C(NC1=C(Nc2ccc(Cl)cc2)C(=O)c2ccccc2C1=O)c1ccccc1	·	49	34	·	·
SMILES	HUVEC inhibit	HCT116 PTEN-null	bCat KO growth	Lung fibro prol	H69AR growth 86K
CCCc1cc(C(N)=O)c(NC(C)=O)s1	85	82	91	99	40*
O=S(=O)(N1CCCCCC1)N1CCN(S(=O)(=O)N2CCCCC2)CC1	88	102	90	92	96
Cn1c(SCC(=O)N/N=C/C=C/c2ccco2)nc2ccccc21	·	73	74	·	·
Cc1cccc2c(=O)c(C(=O)NCCCN3CCOCC3)c[nH]c12	81	101	96	92	87
CCCCCCc1cc2cc(-c3nnc(-c4ccccc4O)o3)c(=O)oc2cc1O	·	0.7*	0.7*	·	·
COc1cc2c(cc1OC)C(c1ccc(-c3ccc(Cl)c(Cl)c3)o1)=NCC2	65	2.8*	4.1*	71	19*
